Measurements taken from ChEMBL document CHEMBL2429786, “New serotonin 5-HT1A receptor agonists endowed with antinociceptive activity in vivo” (J Med Chem, 2013).
The source made the active and inactive calls. No cut-off for these calls is given here.

How the values were obtained:
Mus musculus [1] = assay: Antinociceptive activity in CD-1 mouse assessed as reduction of formalin-induced paw licking activity at 3 mg/kg, ip administered 15 mins prior to formalin-challenge measured after 15 to 30 mins; type: functional, organism-based; design: dose 3 mg/kg
Albumin = Albumin (Homo sapiens, UniProt P02768); assay: Binding affinity to human serum albumin at 5 uM after 12 mins by HPLC-MS analysis relative to control; type: ADME; conditions: isolated protein, 0.2 h
CYP2D6 = CYP2D6 (Homo sapiens, UniProt P10635); assay: Inhibition of human recombinant microsomal CYP2D6 using {3-[2-(N,N-diethyl-N-methylamino)ethyl]-7-methoxy-4-methylcoumarin} as substrate assessed as remaining activity at 10 uM after 30 mins by spectrofluorimetric analysis relative to control; type: ADME; conditions: read-out: Activity
[2] = Half life in human liver microsomes at 1 to 5 uM by HPLC-MS analysis; type: ADME, Microsome
Procedure, shortened: (§1)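 Incubation mixtures pre-equilibrated at 37 °C with NADPH and MgCl2, then rat or human liver microsomes added to start the reaction. Aliquots were withdrawn and quenched at several time points, and percent parent remaining was measured by HPLC-MS and plotted against time. t1/2 was taken from the slope of peak area over time and used to calculate CLint.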

[3] = Intrinsic clearance in human liver microsomes at 1 to 5 uM by HPLC-MS analysis; type: ADME, Microsome; conditions: read-out: CLH; procedure, shortened: as §1
[4] = Intrinsic clearance in Sprague-Dawley rat liver microsomes at 1 to 5 uM by HPLC-MS analysis; type: ADME, Microsome; conditions: read-out: CLH; procedure, shortened: as §1
[5] = Half life in Sprague-Dawley rat liver microsomes at 1 to 5 uM by HPLC-MS analysis; type: ADME, Microsome; procedure, shortened: as §1
Mus musculus [6] = species on record: Mus musculus; assay: Hypothermic activity in Swiss mouse assessed as change in rectal temperature after 60 mins; type: functional; conditions: 1 h, read-out: MED
[7] = molecular target: 5-hydroxytryptamine receptor 7 (Rattus norvegicus, UniProt P32305); assay: Displacement of [3H]-5-CT from 5-HT7 receptor in Sprague-Dawley rat hypothalamus after 120 mins
[8] = molecular target: 5-hydroxytryptamine receptor 4 (Rattus norvegicus, UniProt Q62758); assay: Displacement of [3H]GR113808 from 5-HT4 receptor in Sprague-Dawley rat striatum after 30 mins
[9] = molecular target: T1, 5-hydroxytryptamine receptor 3A (Rattus norvegicus, UniProt P35563); assay: Displacement of [3H]LY 278584 from 5-HT3 receptor in Sprague-Dawley rat cerebral cortex after 30 mins; type: tissue-based
T1 sequence (P35563 whole entry): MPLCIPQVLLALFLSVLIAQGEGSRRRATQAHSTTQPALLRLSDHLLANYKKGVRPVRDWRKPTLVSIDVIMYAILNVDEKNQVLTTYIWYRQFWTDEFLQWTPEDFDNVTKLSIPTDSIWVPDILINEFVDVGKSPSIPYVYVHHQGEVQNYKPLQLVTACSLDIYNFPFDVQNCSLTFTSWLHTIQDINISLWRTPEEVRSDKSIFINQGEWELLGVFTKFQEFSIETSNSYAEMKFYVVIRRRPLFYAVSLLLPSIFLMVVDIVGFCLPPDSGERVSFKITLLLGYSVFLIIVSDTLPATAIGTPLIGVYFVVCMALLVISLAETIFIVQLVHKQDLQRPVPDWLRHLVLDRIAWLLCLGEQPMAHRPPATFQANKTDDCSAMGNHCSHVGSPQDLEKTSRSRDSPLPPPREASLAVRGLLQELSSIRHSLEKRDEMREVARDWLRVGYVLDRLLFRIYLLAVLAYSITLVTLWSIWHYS

[10] = molecular target: 5-hydroxytryptamine receptor 2A (Rattus norvegicus, UniProt P14842); assay: Displacement of [3H]ketanserin from 5-HT2A receptor in Sprague-Dawley rat frontal cortex after 15 mins; type: tissue-based
[11] = molecular target: T2, 5-hydroxytryptamine receptor 1A (Rattus norvegicus, UniProt P19327); assay: Displacement of [3H]-8-OH-DPAT from 5-HT1A receptor in Sprague-Dawley rat cerebral cortex after 15 mins; type: tissue-based
T2 sequence (P19327 whole entry): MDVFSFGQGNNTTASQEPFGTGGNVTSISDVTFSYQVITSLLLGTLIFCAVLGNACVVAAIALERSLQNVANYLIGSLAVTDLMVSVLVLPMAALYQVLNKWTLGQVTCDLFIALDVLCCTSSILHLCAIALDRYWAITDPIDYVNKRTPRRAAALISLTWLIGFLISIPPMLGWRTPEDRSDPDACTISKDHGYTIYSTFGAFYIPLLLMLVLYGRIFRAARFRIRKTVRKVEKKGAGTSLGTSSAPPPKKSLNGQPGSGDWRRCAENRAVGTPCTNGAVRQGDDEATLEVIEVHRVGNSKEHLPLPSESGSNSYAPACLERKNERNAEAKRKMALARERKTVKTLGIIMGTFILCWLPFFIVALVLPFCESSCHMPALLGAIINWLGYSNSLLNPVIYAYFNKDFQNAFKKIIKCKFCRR

Mus musculus [12] = assay: Antinociceptive activity in CD-1 mouse assessed as reduction of formalin-induced paw licking activity at 100 mg/kg, ip administered 15 mins prior to formalin-challenge measured after 5 to 30 mins; type: functional, organism-based; design: dose 100 mg/kg
Procedure, shortened: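 Formalin injected intradermally in mice. Formalin-induced nociceptive behaviour is scored separately in the early and late phases of the test.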

[13] = molecular target: T3, 5-hydroxytryptamine receptor 1A (Homo sapiens, UniProt P08908); assay: Agonist activity at human 5-HT1A receptor expressed in human HeLa cells assessed as inhibition of forskolin-stimulated cAMP formation after 10 mins by RIA; type: functional, cell-based
T3 sequence (P08908 whole entry): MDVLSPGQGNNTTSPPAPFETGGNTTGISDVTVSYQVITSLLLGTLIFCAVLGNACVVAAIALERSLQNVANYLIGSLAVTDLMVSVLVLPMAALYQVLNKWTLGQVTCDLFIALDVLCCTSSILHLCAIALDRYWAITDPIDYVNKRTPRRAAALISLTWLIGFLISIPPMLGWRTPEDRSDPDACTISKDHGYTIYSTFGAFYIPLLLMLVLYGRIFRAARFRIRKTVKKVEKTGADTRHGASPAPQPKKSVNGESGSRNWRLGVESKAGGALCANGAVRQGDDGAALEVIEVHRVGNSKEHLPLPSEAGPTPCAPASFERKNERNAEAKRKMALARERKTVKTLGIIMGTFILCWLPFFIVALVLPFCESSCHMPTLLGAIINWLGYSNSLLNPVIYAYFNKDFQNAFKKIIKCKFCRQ

Chain of 5-hydroxytryptamine receptor 4 (Q62758 whole entry): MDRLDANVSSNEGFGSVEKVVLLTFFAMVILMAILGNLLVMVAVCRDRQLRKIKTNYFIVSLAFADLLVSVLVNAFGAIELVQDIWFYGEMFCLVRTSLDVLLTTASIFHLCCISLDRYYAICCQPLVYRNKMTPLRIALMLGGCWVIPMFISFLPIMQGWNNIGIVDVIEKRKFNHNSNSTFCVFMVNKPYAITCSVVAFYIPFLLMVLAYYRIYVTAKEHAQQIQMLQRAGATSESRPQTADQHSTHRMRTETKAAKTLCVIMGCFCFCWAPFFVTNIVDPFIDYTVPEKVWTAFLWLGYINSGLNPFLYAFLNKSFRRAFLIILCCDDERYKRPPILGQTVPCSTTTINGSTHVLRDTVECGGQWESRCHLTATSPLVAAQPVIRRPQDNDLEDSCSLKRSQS
Chain of 5-hydroxytryptamine receptor 7 (P32305 whole entry): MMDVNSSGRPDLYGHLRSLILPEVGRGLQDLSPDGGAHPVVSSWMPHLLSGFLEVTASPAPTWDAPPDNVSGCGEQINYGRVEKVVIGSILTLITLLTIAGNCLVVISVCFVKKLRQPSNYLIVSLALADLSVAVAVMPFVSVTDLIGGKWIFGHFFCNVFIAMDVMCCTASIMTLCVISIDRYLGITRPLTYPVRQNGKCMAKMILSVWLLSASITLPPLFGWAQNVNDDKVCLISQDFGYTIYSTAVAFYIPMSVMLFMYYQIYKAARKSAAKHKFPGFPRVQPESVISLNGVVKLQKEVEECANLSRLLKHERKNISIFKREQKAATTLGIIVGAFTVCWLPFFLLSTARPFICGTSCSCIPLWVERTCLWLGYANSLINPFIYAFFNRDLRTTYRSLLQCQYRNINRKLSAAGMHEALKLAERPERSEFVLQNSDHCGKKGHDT
Chain of CYP2D6 (P10635 whole entry): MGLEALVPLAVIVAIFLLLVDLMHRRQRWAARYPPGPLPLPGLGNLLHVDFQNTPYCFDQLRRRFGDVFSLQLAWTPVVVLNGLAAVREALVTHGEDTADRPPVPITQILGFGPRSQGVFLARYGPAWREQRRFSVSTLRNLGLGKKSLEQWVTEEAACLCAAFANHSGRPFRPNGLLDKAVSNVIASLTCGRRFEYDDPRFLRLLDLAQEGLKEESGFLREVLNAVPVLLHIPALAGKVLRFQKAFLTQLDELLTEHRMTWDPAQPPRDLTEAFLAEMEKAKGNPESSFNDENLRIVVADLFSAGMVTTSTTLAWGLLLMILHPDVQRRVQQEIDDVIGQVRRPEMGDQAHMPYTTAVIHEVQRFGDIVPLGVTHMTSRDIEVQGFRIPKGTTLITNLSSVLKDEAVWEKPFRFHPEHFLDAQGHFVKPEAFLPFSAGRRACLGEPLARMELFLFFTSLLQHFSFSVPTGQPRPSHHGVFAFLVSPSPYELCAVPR
Chain of Albumin (P02768 whole entry): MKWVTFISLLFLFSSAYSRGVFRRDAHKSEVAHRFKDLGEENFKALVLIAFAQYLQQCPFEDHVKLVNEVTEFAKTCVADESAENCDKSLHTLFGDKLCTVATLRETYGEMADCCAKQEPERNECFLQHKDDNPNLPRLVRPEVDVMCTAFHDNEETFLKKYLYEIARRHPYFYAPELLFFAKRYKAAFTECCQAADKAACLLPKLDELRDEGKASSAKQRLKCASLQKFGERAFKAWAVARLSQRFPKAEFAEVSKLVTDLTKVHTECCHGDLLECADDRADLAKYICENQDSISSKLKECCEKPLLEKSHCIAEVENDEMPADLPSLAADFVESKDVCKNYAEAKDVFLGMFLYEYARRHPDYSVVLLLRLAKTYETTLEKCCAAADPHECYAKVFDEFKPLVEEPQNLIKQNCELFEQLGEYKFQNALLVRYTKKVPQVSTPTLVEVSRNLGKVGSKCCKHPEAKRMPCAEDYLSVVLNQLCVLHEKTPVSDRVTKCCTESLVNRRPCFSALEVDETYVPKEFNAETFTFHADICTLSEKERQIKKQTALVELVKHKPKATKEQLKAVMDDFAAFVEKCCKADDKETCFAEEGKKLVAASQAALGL
Chain of 5-hydroxytryptamine receptor 2A (P14842 whole entry): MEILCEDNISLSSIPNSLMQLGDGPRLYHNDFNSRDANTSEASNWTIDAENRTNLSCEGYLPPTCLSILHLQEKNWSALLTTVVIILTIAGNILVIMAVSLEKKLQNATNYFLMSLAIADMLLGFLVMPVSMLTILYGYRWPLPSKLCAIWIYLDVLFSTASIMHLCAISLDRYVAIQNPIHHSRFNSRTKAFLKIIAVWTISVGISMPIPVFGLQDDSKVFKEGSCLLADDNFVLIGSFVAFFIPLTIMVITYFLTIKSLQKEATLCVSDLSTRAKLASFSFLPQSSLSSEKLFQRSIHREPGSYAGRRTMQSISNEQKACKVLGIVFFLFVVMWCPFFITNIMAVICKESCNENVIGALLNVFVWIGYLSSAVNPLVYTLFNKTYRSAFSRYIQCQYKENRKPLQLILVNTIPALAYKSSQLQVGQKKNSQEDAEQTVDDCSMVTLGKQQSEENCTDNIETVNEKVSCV

Row | SMILES | Ki [7] [nM] | Ki [8] [nM] | Ki [9] [nM] | Ki [10] [nM] | Ki [11] [nM] | also measured
1 | Cl.O=C1C2CCCN2C(=O)N1CCCCNCCOc1ccccc1 (centres undefined) | > 1000 | > 1000 | > 1000 | > 1000 |  | Activity (Mus musculus [1]): Active; Activity (Albumin): 38%; activity at 0.5 h, 10 µM (CYP2D6): 24%; half-life at up to 5 µM [2]: 2.52 h; CLint scaled at up to 5 µM [3]: 4.1 mL/min/kg; CLint scaled at up to 5 µM [4]: 140 mL/min/kg; half-life at up to 5 µM [5]: 0.167 h; minimal effective dose (Mus musculus [6]): 2.5 mg/kg
2 | O=C1C2CCCN2C(=O)N1CCCCNCCOc1cccc(-c2ccccc2)c1 (centres undefined) |  |  |  |  | 72 | 
3 | COc1ccc(OCCNCCCCN2C(=O)C3CCCN3C2=O)cc1 (centres undefined) |  |  |  |  | > 1000 | 
4 | O=C1C2CCCN2C(=O)N1CCCCNCCOc1cccc(C(F)(F)F)c1 (centres undefined) |  |  |  |  | 38.9 | 
5 | NCC1(CC(=O)O)CCCCC1 |  |  |  |  |  | Activity (Mus musculus [12]): Active
6 | CCc1ccc(OCCNCCCCN2C(=O)C3CCCN3C2=O)cc1 (centres undefined) |  |  |  |  | 742 | 
7 | O=C1C2CCCN2C(=O)N1CCCCNCCOc1cccc(Br)c1 (centres undefined) | > 1000 | > 1000 | > 1000 | 514 | 52 | 
8 | CCc1cccc(OCCNCCCCN2C(=O)C3CCCN3C2=O)c1 (centres undefined) | > 1000 | > 1000 | > 1000 | > 1000 | 30 | 
9 | N#Cc1ccccc1OCCNCCCCN1C(=O)C2CCCN2C1=O (centres undefined) |  |  |  |  | > 1000 | 
10 | O=C1C2CCCN2C(=O)N1CCCCNCCOc1ccccc1-c1ccccc1 (centres undefined) | 101 | > 1000 | > 1000 | > 1000 | 26 | 
11 | COc1cc(F)ccc1OCCNCCCCN1C(=O)C2CCCN2C1=O (centres undefined) | > 1000 | > 1000 | > 1000 | > 1000 | 37.4 | 
12 | Cl.O=C1C2CCCN2C(=O)N1CCCCNCCOc1cccc2ccccc12 (centres undefined) |  | > 1000 | > 1000 | 41 |  | Activity (Mus musculus [1]): Active; Activity (Albumin): 60%; activity at 0.5 h, 10 µM (CYP2D6): 6%; half-life at up to 5 µM [2]: 2.05 h; CLint scaled at up to 5 µM [3]: 5.1 mL/min/kg; CLint scaled at up to 5 µM [4]: 171 mL/min/kg; half-life at up to 5 µM [5]: 0.135 h; minimal effective dose (Mus musculus [6]): 10 mg/kg; EC50 [13]: 45 nM
13 | COc1ccc(OCCNCCCCN2C(=O)C3CCCN3C2=O)c2ccccc12 (centres undefined) | 301 | > 1000 | > 1000 | > 1000 | 27 | 
14 | O=C1C2CCCN2C(=O)N1CCCCNCCOc1cccc2c1CCCC2 (centres undefined) | > 1000 | > 1000 | > 1000 | 49 | 38 | 
15 | CC(C)c1ccccc1OCCNCCCCN1C(=O)C2CCCN2C1=O (centres undefined) | > 1000 | > 1000 | > 1000 | 260 | 38 | 
16 | COc1ccccc1CNCCCCN1C(=O)C2CCCN2C1=O (centres undefined) |  |  |  |  | > 1000 | 
17 | O=C1C2CCCN2C(=O)N1CCCCNCCOc1cccc2cccnc12 (centres undefined) | 15 | > 1000 | > 1000 | > 1000 | 44 | 
18 | COc1cccc(OCCNCCCCN2C(=O)C3CCCN3C2=O)c1 (centres undefined) | > 1000 | > 1000 | > 1000 | > 1000 | 34 | 
19 | COc1ccccc1OCCNCCCCN1C(=O)C2CCCN2C1=O.Cl (centres undefined) | > 1000 | > 1000 | > 1000 | 267 | 4.8 | Activity (Mus musculus [1]): Active; Activity (Albumin): 25%; activity at 0.5 h, 10 µM (CYP2D6): 48%; half-life at up to 5 µM [2]: 3.95 h; CLint scaled at up to 5 µM [3]: 2.6 mL/min/kg; CLint scaled at up to 5 µM [4]: 145 mL/min/kg; half-life at up to 5 µM [5]: 0.162 h; minimal effective dose (Mus musculus [6]): 0.625 mg/kg; EC50 [13]: 23 nM
20 | N#Cc1cccc(OCCNCCCCN2C(=O)C3CCCN3C2=O)c1 (centres undefined) |  |  |  |  | > 1000 | 
21 | O=C1C2CCCN2C(=O)N1CCCCNCCOc1ccc(-c2ccccc2)cc1 (centres undefined) |  |  |  |  | > 1000 | 
22 | O=C1C2CCCN2C(=O)N1CCCCNCCOc1ccccc1C(F)(F)F (centres undefined) |  |  |  |  | 510 | 
23 | COc1cc(COc2cc(N)c(Cl)cc2C(=O)CCC2CCN(CCNS(C)(=O)=O)CC2)cc(OC)c1 |  | 3.9 |  |  |  | 
24 | O=C1C2CCCN2C(=O)N1CCCCNCCOc1ccc(C(F)(F)F)cc1 (centres undefined) |  |  |  |  | > 1000 | 
25 | NCCc1c[nH]c2ccc(C(N)=O)cc12 | 1.8 |  |  |  |  | 
26 | O=C1C2CCCN2C(=O)N1CCCCNCCOc1ccc2ccccc2c1 (centres undefined) | > 1000 | > 1000 | > 1000 | 422 | 41 | 
27 | O=C1C2CCCN2C(=O)N1CCCCNCCOc1ccccc1Br (centres undefined) |  |  |  |  | 62 | 
28 | N#Cc1ccc(OCCNCCCCN2C(=O)C3CCCN3C2=O)cc1 (centres undefined) |  |  |  |  | > 1000 | 
29 | O=C1C2CCCN2C(=O)N1CCCCNCCOc1ccc(Br)cc1 (centres undefined) |  |  |  |  | > 1000 | 
30 | Cc1cccc(OCCNCCCCN2C(=O)C3CCCN3C2=O)c1C (centres undefined) | > 1000 | > 1000 | > 1000 | 310 | 45 | 
